pIC50: −log10 of the molar value. Activity calls are given as the source filed them. The rule behind the calls is not given here.
system: CCRF-CEM; test: Cytotoxicity against human CEM cells assessed as reduction in cell viability incubated for 72 hrs by resazurin assay; type: functional, cell-based; conditions: not given
Method in brief: (§1)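 Cells (CEM, HeLa, MCF7, BJ fibroblasts) exposed to compounds for 72 h, viability read by resazurin staining. Values are means ± SD from at least three independent experiments run in triplicate.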

SMILES | pIC50
CC(=O)O[C@H]1CC[C@@]2(C)[C@H](CC[C@@H]3[C@@H]2CC[C@]2(C)[C@@H](c4ccoc4)[C@@H](OC(C)=O)C[C@]32O)C1 | 4.85
C[C@]12CC[C@H](O)C[C@H]1CC[C@@H]1[C@@H]2CC[C@]2(C)[C@@H](c3ccoc3)[C@@H](O)C[C@]12O | 5.44
CC(C)(C)[Si](C)(C)O[C@H]1CC[C@@]2(C)[C@H](CC[C@@H]3[C@@H]2CC[C@]2(C)[C@@H](c4ccoc4)[C@@H](O)C[C@]32O)C1 | 5.00

system: MCF7; test: Cytotoxicity against human MCF7 cells assessed as reduction in cell viability incubated for 72 hrs by resazurin assay; type: functional, cell-based; conditions: MCF7, 72 h; method in brief: as §1

SMILES | pIC50
CC(=O)O[C@H]1CC[C@@]2(C)[C@H](CC[C@@H]3[C@@H]2CC[C@]2(C)[C@@H](c4ccoc4)[C@@H](OC(C)=O)C[C@]32O)C1 | 4.69
C[C@]12CC[C@H](O)C[C@H]1CC[C@@H]1[C@@H]2CC[C@]2(C)[C@@H](c3ccoc3)[C@@H](O)C[C@]12O | 4.97
CC(C)(C)[Si](C)(C)O[C@H]1CC[C@@]2(C)[C@H](CC[C@@H]3[C@@H]2CC[C@]2(C)[C@@H](c4ccoc4)[C@@H](O)C[C@]32O)C1 | 4.71

system: HeLa; test: Cytotoxicity against human HeLa cells assessed as reduction in cell viability incubated for 72 hrs by resazurin assay; type: functional, cell-based; conditions: not given; method in brief: as §1

SMILES | pIC50
CC(=O)O[C@H]1CC[C@@]2(C)[C@H](CC[C@@H]3[C@@H]2CC[C@]2(C)[C@@H](c4ccoc4)[C@@H](OC(C)=O)C[C@]32O)C1 | 4.37
C[C@]12CC[C@H](O)C[C@H]1CC[C@@H]1[C@@H]2CC[C@]2(C)[C@@H](c3ccoc3)[C@@H](O)C[C@]12O | 4.84
CC(C)(C)[Si](C)(C)O[C@H]1CC[C@@]2(C)[C@H](CC[C@@H]3[C@@H]2CC[C@]2(C)[C@@H](c4ccoc4)[C@@H](O)C[C@]32O)C1 | 4.57

system: BJ; test: Cytotoxicity against human BJ cells assessed as reduction in cell viability incubated for 72 hrs by resazurin assay; type: cell-based; conditions: not given; method in brief: as §1

SMILES | pIC50
CC(=O)O[C@H]1CC[C@@]2(C)[C@H](CC[C@@H]3[C@@H]2CC[C@]2(C)[C@@H](c4ccoc4)[C@@H](OC(C)=O)C[C@]32O)C1 | 5.21
C[C@]12CC[C@H](O)C[C@H]1CC[C@@H]1[C@@H]2CC[C@]2(C)[C@@H](c3ccoc3)[C@@H](O)C[C@]12O | 5.72
CC(C)(C)[Si](C)(C)O[C@H]1CC[C@@]2(C)[C@H](CC[C@@H]3[C@@H]2CC[C@]2(C)[C@@H](c4ccoc4)[C@@H](O)C[C@]32O)C1 | 5.24

species: Sus scrofa; test: Inhibition of porcine kidney Na+/K+ ATPase at 50 uM assessed as enzyme residual activity using ATP as substrate incubated for 2 mins followed by substrate addition and measured after 6 mins (reference value: 100 +/-3.16%); type: tissue-based; conditions: time 8.0 min

SMILES | Activity [%]
CC(=O)O[C@H]1CC[C@@]2(C)[C@H](CC[C@@H]3[C@@H]2CC[C@]2(C)[C@@H](c4ccoc4)[C@@H](OC(C)=O)C[C@]32O)C1 | 79.9
C[C@]12CC[C@H](O)C[C@H]1CC[C@@H]1[C@@H]2CC[C@]2(C)[C@@H](c3ccoc3)[C@@H](O)C[C@]12O | 7.9
CC(C)(C)[Si](C)(C)O[C@H]1CC[C@@]2(C)[C@H](CC[C@@H]3[C@@H]2CC[C@]2(C)[C@@H](c4ccoc4)[C@@H](O)C[C@]32O)C1 | 15.1

system: HeLa; test: Induction of cell cycle arrest in human HeLa cells assessed as decrease in accumulation of cells at G0/G1 phase at 1 to 10 uM incubated for 24 hrs by PI staining based flow cytometry analysis relative to control; type: functional; parameters: scale not given: the % may be the effect or the level left; conditions: dose 1-10 µM
Method in brief: (§2)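 HeLa cells treated 24 h at 1 or 10 µM, then harvested, fixed and stained with propidium iodide. DNA content measured by flow cytometry and cells assigned to subG1 (apoptotic), G0/G1, S and G2/M. Compared with untreated and DMSO-only controls. Means of three independent experiments in triplicate; one-way ANOVA, p < 0.05.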

SMILES | Activity [%]
C[C@]12CC[C@H](O)C[C@H]1CC[C@@H]1[C@@H]2CC[C@]2(C)[C@@H](c3ccoc3)[C@@H](O)C[C@]12O | 4.4

system: HeLa; test: Induction of cell cycle arrest in human HeLa cells assessed as increase in accumulation at subG1 phase at 1 to 10 uM incubated for 24 hrs by PI staining based flow cytometry analysis relative to control; type: functional; conditions: dose 1-10 µM; method in brief: as §2

SMILES | fold change (FC)
C[C@]12CC[C@H](O)C[C@H]1CC[C@@H]1[C@@H]2CC[C@]2(C)[C@@H](c3ccoc3)[C@@H](O)C[C@]12O | 2

system: HeLa; test: Induction of cell cycle arrest in human HeLa cells assessed as increase in accumulation at G2/M phase at 1 uM incubated for 24 hrs by PI staining based flow cytometry analysis relative to control; type: functional; conditions: not given; method in brief: as §2

SMILES | Activity
C[C@]12CC[C@H](O)C[C@H]1CC[C@@H]1[C@@H]2CC[C@]2(C)[C@@H](c3ccoc3)[C@@H](O)C[C@]12O | Active

system: HeLa; test: Induction of cell cycle arrest in human HeLa cells assessed as increase in accumulation at G2/M phase at 10 uM incubated for 24 hrs by PI staining based flow cytometry analysis relative to control; type: functional; conditions: not given; method in brief: as §2

SMILES | Activity
C[C@]12CC[C@H](O)C[C@H]1CC[C@@H]1[C@@H]2CC[C@]2(C)[C@@H](c3ccoc3)[C@@H](O)C[C@]12O | Active

system: HeLa; test: Induction of apoptosis in human HeLa cells assessed as fold increase in caspase 3/7 activity at 1 to 10 uM incubated for 24 hrs by fluorescence based assay relative to control; type: functional; conditions: dose 1-10 µM

SMILES | fold change (FC)
C[C@]12CC[C@H](O)C[C@H]1CC[C@@H]1[C@@H]2CC[C@]2(C)[C@@H](c3ccoc3)[C@@H](O)C[C@]12O | 2

system: HeLa; test: Induction of apoptosis in human HeLa cells assessed as increase in PARP-1 cleavage at 10 uM incubated for 24 hrs by Western blotting analysis; type: functional, cell-based; conditions: not given
Method in brief: (§3)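 HeLa cells treated 24 h at 1 and 10 µM. Lysates resolved by SDS-PAGE and immunoblotted for PARP-1, caspase-7 zymogen and fragment, Mcl-1, Bcl-2, p53, phospho-Rb, total Rb, phospho-Src (Tyr416) and total Src. β-actin used as loading control. Compared with untreated controls; three repeats.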

SMILES | Activity
C[C@]12CC[C@H](O)C[C@H]1CC[C@@H]1[C@@H]2CC[C@]2(C)[C@@H](c3ccoc3)[C@@H](O)C[C@]12O | Active

system: HeLa; test: Induction of apoptosis in human HeLa cells assessed as increase in caspase 7 fragmentation at 1 to 10 uM incubated for 24 hrs by Western blotting analysis; type: functional, cell-based; conditions: dose 1-10 µM; method in brief: as §3

SMILES | Activity
C[C@]12CC[C@H](O)C[C@H]1CC[C@@H]1[C@@H]2CC[C@]2(C)[C@@H](c3ccoc3)[C@@H](O)C[C@]12O | Active

system: HeLa; test: Induction of apoptosis in human HeLa cells assessed as downregulation of Bcl2 protein expression at 1 to 10 uM incubated for 24 hrs by Western blotting analysis; type: functional, cell-based; conditions: dose 1-10 µM; method in brief: as §3

SMILES | Activity
C[C@]12CC[C@H](O)C[C@H]1CC[C@@H]1[C@@H]2CC[C@]2(C)[C@@H](c3ccoc3)[C@@H](O)C[C@]12O | Active

system: HeLa; test: Induction of apoptosis in human HeLa cells assessed as downregulation of Mcl1 protein expression at 1 to 10 uM incubated for 24 hrs by Western blotting analysis; type: functional, cell-based; conditions: dose 1-10 µM; method in brief: as §3

SMILES | Activity
C[C@]12CC[C@H](O)C[C@H]1CC[C@@H]1[C@@H]2CC[C@]2(C)[C@@H](c3ccoc3)[C@@H](O)C[C@]12O | Active

system: HeLa; test: Induction of apoptosis in human HeLa cells assessed as reduction in Rb phosphorylation at 1 uM incubated for 24 hrs by Western blotting analysis; type: functional, cell-based; conditions: not given; method in brief: as §3

SMILES | Activity
C[C@]12CC[C@H](O)C[C@H]1CC[C@@H]1[C@@H]2CC[C@]2(C)[C@@H](c3ccoc3)[C@@H](O)C[C@]12O | inactive

system: HeLa; test: Induction of apoptosis in human HeLa cells assessed as reduction in Rb level at 1 to 10 uM incubated for 24 hrs by Western blotting analysis; type: functional, cell-based; conditions: dose 1-10 µM; method in brief: as §3

SMILES | Activity
C[C@]12CC[C@H](O)C[C@H]1CC[C@@H]1[C@@H]2CC[C@]2(C)[C@@H](c3ccoc3)[C@@H](O)C[C@]12O | Active

system: HeLa; test: Downregulation of p53 protein expression in human HeLa cells at 1 to 10 uM incubated for 24 hrs by Western blotting analysis; type: functional, cell-based; conditions: dose 1-10 µM; method in brief: as §3

SMILES | inhibition
C[C@]12CC[C@H](O)C[C@H]1CC[C@@H]1[C@@H]2CC[C@]2(C)[C@@H](c3ccoc3)[C@@H](O)C[C@]12O | Active

system: HeLa; test: Induction of cell cycle arrest in human HeLa cells assessed as increase in accumulation at S phase at 1 to 10 uM incubated for 24 hrs by PI staining based flow cytometry analysis; type: functional; conditions: dose 1-10 µM; method in brief: as §2

SMILES | Activity
C[C@]12CC[C@H](O)C[C@H]1CC[C@@H]1[C@@H]2CC[C@]2(C)[C@@H](c3ccoc3)[C@@H](O)C[C@]12O | Active

system: HeLa; test: Effect on Src kinase protein expression in human HeLa cells at 1 uM incubated for 24 hrs by western blot analysis; type: functional, cell-based; conditions: not given; method in brief: as §3

SMILES | Activity
C[C@]12CC[C@H](O)C[C@H]1CC[C@@H]1[C@@H]2CC[C@]2(C)[C@@H](c3ccoc3)[C@@H](O)C[C@]12O | inactive

system: HeLa; test: Downregulation of Src kinase activity in human HeLa cells assessed as decrease in Src kinase phosphorylation at Tyr416 residue at 1 uM incubated for 24 hrs by Western blotting analysis; conditions: not given

SMILES | inhibition
C[C@]12CC[C@H](O)C[C@H]1CC[C@@H]1[C@@H]2CC[C@]2(C)[C@@H](c3ccoc3)[C@@H](O)C[C@]12O | Active
